A short description of the series: Toxicity liver stage against HepG2, at 10uM. Format: cell-based. Also noted: test concentration 10 uM, cell line HepG2-A16-CD81EGFP. The settings on record: human, HepG2-A16-CD81EGFP cells; read-out: INHIBITION
The method in brief: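 Uninfected HepG2-A16-CD81EGFP cells, 3 × 10^3 per well, 1536-well, plated on prespotted compound at 10 μM final, parasite-free screening media added to match infected plates; puromycin 10 μM positive, DMSO 0.5% negative; run in parallel with 48 h PbLuc assay at 37 °C, 5% CO2; viability by CellTiter-Glo luminescence, normalized to controls.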
On to `COC[C@]1(O)CCN(C2CCN(c3ccc(OC)cc3)CC2)CC1(C)C`, for which the cytotoxicity at 10 µM was -3.17%.
Take `CCc1nnc(SC2CCCN(c3cnn(C)c3)C2=O)n1C` (configuration not stated): the cytotoxicity at 10 µM was found to be 2.68%.
Next, `O=C(c1cnccn1)N1CC[C@H]2[C@@H]1CCC(=O)N2c1cccnc1`: -81.6%.
Next, `CCN1CC[C@@]2(C(=O)N3CCCC3)CCN(S(C)(=O)=O)CC[C@@H]12`: -0.537%.
The figure for `CN(C)CCN(C)c1nc(CCc2ccccc2)nc2c1cnn2C` is 0.562%.
Turning to `CC(C)(C)n1c(NC(=O)CNC(=O)NC2CC2)nc2ccccc21`, the cytotoxicity at 10 µM was 4.23%.
Next, `O=C(c1cccnc1O)N(CCO)Cc1cc(Br)ccc1F`: 6.27%.
Next, `CN(C)CCN(Cc1ccccc1)C(=O)CN1CCCNC1=O`: 1.42%; `Fc1cccc(-c2c[nH]c([C@@H]3COCCN3C3CCOCC3)n2)c1`: -1.31%; `CCc1[nH]ncc1C(=O)N1CCCC(n2cc(C)cn2)C1` (configuration not stated): -11.4%.
The figure for `CN(C)CCN1C[C@@H]2CN(S(=O)(=O)c3cccs3)C[C@@H]2C1=O` is 0.0221%; for `O=C1N(CC2CC2)C2(CCSCC2)NC12CCCC2` it is -150%.
`Cc1noc(C)c1C(C)NC(=O)N1CCN(c2cccs2)CC1` (configuration not stated): the cytotoxicity at 10 µM turned out to be 6.43%.
Next, `CCn1c(C)nnc1SCCNc1cc(N2CCOCC2)ncn1`: 0.801%.
The figure for `COc1ccc(-c2cc(C3(O)CCOC(C)(C)C3)on2)cc1` (configuration not stated) is -3.12%.
The figure for `COCCN(C)C(=O)Nc1ccc(C(=O)NCCC(=O)OC)cc1` is 7.2%; for `CS(=O)(=O)N1CC(c2nc[nH]n2)c2cc(C(=O)NC3CC3)ccc21` (configuration not stated) it is -158%.
Consider `O=C(CN1CCN(C(=O)c2sccc2C2CC2)CC1)NC1CC1`, for which the cytotoxicity at 10 µM was -3.75%.
Take `CCN(Cc1nc(C)no1)C(=O)C1CC(=O)N(Cc2ccccn2)C1` (configuration not stated): the cytotoxicity at 10 µM is 4.78%.
The figure for `O=C1OC2(CCNCC2)CN1CC(=O)N1CCCC1c1ccco1` (configuration not stated) is -14.6%; for `CCc1nnc(CN(C)c2nc(C3CCCC3)nc3c2cnn3C)o1` it is -11.3%; for `CCNC(=O)NCCCn1nc2ccccn2c1=O` it is -18.2%.
The figure for `Cc1nc(O)cc(C2(C)CCCNC2)n1` (configuration not stated) is 2.98%; for `CCOCCN1Cc2cnn(C)c2C(COCC)C1` (configuration not stated) it is -62.6%.
The figure for `CCOC(=O)NC(CNC(=O)c1cc(Cl)ccn1)CC(C)C` (configuration not stated) is 5.38%; for `CCc1nn(C)c(CC)c1CNC(=O)Nc1cccc2c1CCN2C` it is -1.57%.
Consider `C=C(C)COc1cccc(C(=O)N(C)Cc2cc(CC)no2)c1`, for which the cytotoxicity at 10 µM was -3.42%.
The figure for `Fc1ccc(CN2CCC3(CCCN(c4nncs4)C3)C2)cc1` (configuration not stated) is -141%.
The figure for `Cc1nn(C)c(C)c1CCC(=O)NCc1cccnc1OC1CCCC1` is -4.38%; for `CCN1CCN(C2CCN(CCOc3ccc(F)cc3)CC2)C1=O` it is -5.38%; for `Cc1ccc(F)c(S(=O)(=O)NCc2cccc(C(=O)N3CCCC3)c2)c1` it is -11.1%.
Consider `CS(=O)(=O)CCCOc1cccc(-n2ccnc2)c1`, for which the cytotoxicity at 10 µM was determined as 5.13%.
Next, `COCCN1CCC(c2nc3c([nH]2)CC(C)(C)CNC3=O)C1` (configuration not stated): -2.18%; `Cc1nccn1C1CCCN(C(=O)CCc2nc(C(C)C)no2)C1` (configuration not stated): -6.27%; `Cc1ccc(CN2CCC3(CCC(=O)N3CC(=O)N(C)C)CC2)s1`: -2.45%.
Next, `CCOCC1CN(Cc2cccs2)Cc2nn(C)cc21` (configuration not stated): -75.2%; `COc1ccc(CN2CCCC2)cc1Oc1ccc(NC(C)=O)cc1`: -1.1%.
The figure for `Cc1ccc(C(=O)N2C[C@@H]3OCCN(CCN4CCCC4)[C@@H]3C2)cn1` is 2.39%; for `O=C1CCCN1Cc1ncn2c1CN(C(=O)NC1CCCCC1)CCC2` it is -150%; for `CSCC(=O)N1CCc2nc(C)nc(NCc3ccccc3)c2CC1` it is 1.69%.
On to `CCC(CC)C(O)CNC(=O)Cc1c[nH]c2ncccc12` (configuration not stated), for which the cytotoxicity at 10 µM amounted to 0.476%.
Next, `COc1ccc(CNc2n[nH]c(C)n2)cc1`: 1.64%; `Nc1cc(-c2cc(C(=O)O)ccc2Cl)c2cc[nH]c2n1`: 1.94%.
The figure for `CN1CCc2cc(C(=O)N(C)C)c(NCC3CC3)nc2CC1` is 7.8%.
Next, `CN(C)C(=O)c1cccc(C[S+]([O-])CC(=O)NC2CCCC2)c1` (configuration not stated): 5.79%; `CCC(=O)Nc1ccc2c(ccn2CCOC)c1`: 3.54%.
As for `Cc1cc(OCC(N)=O)ccc1NC(=O)C(C)Cc1ccccc1F` (configuration not stated), the cytotoxicity at 10 µM was -0.0944%.
The figure for `CCC(=O)N1CCCC1C(=O)N1CCC(Cc2ccc(F)cc2)CC1` (configuration not stated) is -0.0726%.
Next, `O=C(NCc1ccc(F)cc1)N1CCN(CC(O)C2CC2)CC1` (configuration not stated): 8.88%.
The figure for `CNc1ncccc1C(=O)N1CCN(Cc2ccc(C)cc2)C(=O)C1C` (configuration not stated) is 5.67%; for `COc1cccc(Cl)c1C(C(=O)O)N1CCC(O)(c2cccnc2)CC1` (configuration not stated) it is 6.03%; for `Cc1cc2c(cc1NC(N)=O)OCO2` it is 3.13%.
With `Cc1cc(NC(=O)c2ccc(F)cc2F)n(C)n1`, the cytotoxicity at 10 µM is -2.18%.
For `Cc1cc(C(=O)N2CCN(c3nc4c(F)cccc4s3)CC2)no1`, the cytotoxicity at 10 µM was -3.64%.
The figure for `CC(=O)NCc1nc(CCOc2ccc(Cl)cc2)no1` is -145%; for `CN(C)Cc1cc(=O)n2c(n1)CN(C(=O)Cc1cccs1)CCC2` it is -2.8%.
On to `Cc1cnc2n(c1=O)CC(C(=O)Nc1ccccc1Cl)CS2` (configuration not stated), for which the cytotoxicity at 10 µM is -10.7%.
The figure for `CN1CCCC(c2cccc(CCC(=O)NCC3(C)COC3)n2)C1` (configuration not stated) is -8.24%; for `CC(C)(C)CNS(=O)(=O)C1CS(=O)(=O)c2ccccc21` (configuration not stated) it is 14.3%.
Regarding `Clc1ccc2oc(C3CCN(Cc4cccnc4)CC3)nc2c1`, the cytotoxicity at 10 µM stood at 9.82%.
The figure for `CCCN(CCC)c1ncc(S(=O)(=O)c2ccc(C)cc2)c(N)n1` is 3.19%; for `CCC1CCCN(CC(=O)Nc2oc(C)c3c(C)n[nH]c(=O)c23)C1` (configuration not stated) it is -3.66%.
Next, `CCn1ncc2c1C(COC)CN(Cc1ccsc1)C2` (configuration not stated): -7.47%.
The figure for `Cc1ccc(C(NC(=O)Cc2nc3ncccn3n2)C2CC2)cc1` (configuration not stated) is 5.06%; for `CCNC(=O)CN(CC)Cc1nc2c(F)cccc2n1CC` it is 9.57%.
On to `CCC(NC(=O)CC(F)(F)F)c1ccccc1OCC(=O)N1CCCC1` (configuration not stated), for which the cytotoxicity at 10 µM came to 0.145%.
Next, `CC(=O)N1CCOCC2(C1)CN(S(C)(=O)=O)CCO2` (configuration not stated): 2.84%.
On to `COCCN(CCC#N)Cn1cc(Cl)cn1`, for which the cytotoxicity at 10 µM was 4.68%.
The figure for `CC(Cn1ccnc1)NS(=O)(=O)c1ccc(C#N)c(Cl)c1` (configuration not stated) is -9.97%.
Next, `Cc1nc(C)c(C(=O)NCCNC(=O)c2ccc(F)cc2F)s1`: -5.55%; `CC(C)c1nn(C)c(N(C)C)c1CNCc1ccc2c(c1)OCCO2`: -12.6%; `CC(C)N1CCO[C@@H]2CN(S(=O)(=O)c3cccs3)CC[C@@H]2C1`: 5.9%.
The figure for `CCn1cc(S(=O)(=O)N2CCC3(CCCN(CC4CCC4)C3=O)C2)cn1` (configuration not stated) is 2.45%; for `Cc1cn2c(n1)CCC(NC(=O)c1c[nH]c(C)n1)C2` (configuration not stated) it is -0.361%; for `CCOC(=O)c1nnc2ccccc2c1N1CCOC(C)(C)C1` it is 13.8%.
`CCCOc1ccc(NC(=O)NCCC(=O)N(C)C)cc1Cl`: the cytotoxicity at 10 µM was -10.9%.
Next, `CS(=O)(=O)NCC1CCCCN1Cc1ccccc1C#N` (configuration not stated): -11.5%; `CC1(C(=O)N2CCC(n3cc(C4(O)CCCC4)nn3)CC2)CCCCC1`: 0.68%; `CCOCC1CN(c2ccc(C)nn2)Cc2nn(CC)cc21` (configuration not stated): 11.5%.
Next, `O=C1CC(c2ccsc2)c2cnn(C3CCCC3)c2N1` (configuration not stated): -0.524%; `CCc1ccc(C2COCCN2C(=O)Nc2cc(C)on2)o1` (configuration not stated): -4.31%.
Take `O=C(CO)N1C[C@H]2CN(Cc3cccc(F)c3)C(=O)[C@H]2C1`: the cytotoxicity at 10 µM is -82.3%.
Next, `Cc1csc(C2CCCN(C(=O)c3ccc(=O)n(C)n3)C2)n1` (configuration not stated): 6.76%; `CN1CCN(CC[C@@H]2CC[C@H](O)[C@@H](C(=O)Nc3ccccc3)O2)CC1`: -7.1%; `COCCCC1(C(=O)O)CCCN(Cc2cc3c(cc2C)OCCO3)C1` (configuration not stated): -2.3%.
The figure for `Cc1n[nH]c(C2CN(C(=O)c3ccc4c(c3)CCCC4)CCO2)n1` (configuration not stated) is -10.8%.
The figure for `CCCNC(=O)C(C)NC(=O)CCc1ccccc1Br` (configuration not stated) is 14.5%; for `Cc1ccc(N(Cc2ccco2)C(=O)Cc2cc(=O)n(C)[nH]2)cc1` it is -152%; for `CC(NC(=O)NCCCN1CCCC1=O)c1ccc(Cl)s1` (configuration not stated) it is -8.28%.
In the case of `CC(=O)NCc1cc2n(n1)CCN(Cc1cccc(CCN)c1)C2`, the cytotoxicity at 10 µM was -19.5%.
The figure for `Cc1ncc(CN2CCC3(CCCN(CC4CCC4)C3)C2)cn1` (configuration not stated) is -6.7%.
Next, `Cc1ccc(-n2cc(C(=O)NCC(C)Cn3cccn3)nn2)cc1` (configuration not stated): -46.2%; `CC1CN(Cc2ccc(-n3cccn3)cc2)CCO1` (configuration not stated): -7.18%; `O=C(O)C1(Cc2ccccc2Cl)CCN(c2ncccc2F)CC1`: -12.3%.
The figure for `Cc1ccc([C@]2(O)CC[C@H]3CN(Cc4cccc(F)c4F)C[C@H]32)nc1` is -8.38%.
Take `COc1ccc(Cc2nnc3n2N=C(C(C)(C)C)CS3)cc1`: the cytotoxicity at 10 µM is 10.7%.
Next, `Cc1ccc(C(=O)N2CCCn3nc(CCC(=O)O)cc3C2)cc1Cl`: -3.49%.

These data come from ChEMBL document CHEMBL4513216, “Probing the Open Global Health Chemical Diversity Library for Multistage-Active Starting Points for Next-Generation Antimalarials” (ACS Infect Dis, 2020).
